Values after ≈ are worked out from the molar mass of the structure shown.

Consider 3 molecules from ChEMBL document CHEMBL1154333, “Xanthepinone, an antimicrobial polyketide from a soil fungus closely related to Phoma medicaginis” (2009).

The subject of one assay is Candida albicans. Nature of the assay: Antifungal activity against Candida albicans by serial dilution test. Type of assay: functional. The procedure, abridged: (§1)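 Yeasts tested by serial dilution in YMG medium (glucose 1%, malt extract 1%, yeast extract 0.4%).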
A further assay concerns Rhizomucor miehei. The assay can be described thus: Inhibition of conidial germination in Mucor miehei. The class given is functional. The procedure, abridged: (§2)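 Conidia from 10-day-old cultures were pelleted (1000g, 10 min) and resuspended in distilled water. Each well held 0.5 × 10⁴ conidia in 0.2 mL distilled water and was incubated 16 h at 28 °C. Germinated conidia were counted under an inverted microscope: triplicates, 3 × 100 conidia. The value is the IC100, the concentration for complete germination inhibition.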

A further assay deals with Eremothecium coryli. Nature of the assay: Antifungal activity against Nematospora coryli by serial dilution test. Type of assay: functional. The procedure, abridged: as §1
The next assay concerns Proteus vulgaris. The assay can be described thus: Antibacterial activity against Proteus vulgaris by serial dilution test. The class given is functional. The procedure, abridged:
(§3)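 Serial broth dilution in nutrient broth.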

Another assay concerns Pyricularia grisea. Nature of the assay: Inhibition of conidial germination in Magnaporthe grisea. The class given is functional. The procedure, abridged:
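M. grisea strain 70-15, grown on CM medium. Conidia were harvested from plates kept at 28 °C on a 16 h light/8 h dark cycle (24 °C in the dark). They were pelleted (1000g, 10 min) and resuspended in distilled water. Each well held 0.5 × 10⁴ conidia/0.2 mL water, 16 h at 28 °C. Germinated conidia were counted microscopically: triplicates, 3 × 100. Value given as IC100.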

In another assay the test system is HeLa S3. The assay can be described thus: Cytotoxicity against human HeLaS3 cells at 50 ug/ml. The class given is functional, cell-based.
The subject of the next assay is Brevibacillus brevis. The assay can be described thus: Antibacterial activity against Bacillus brevis ATCC 9999 by serial dilution test. Type of assay: functional. The procedure, abridged: as §3
Assay [1] deals with Enterobacter cloacae subsp. dissolvens. Nature of the assay: Antibacterial activity against Enterobacter dissolvens by serial dilution test. Type of assay: functional. The procedure, abridged: as §3
In a further assay the test system is Paecilomyces variotii. The assay can be described thus: Inhibition of conidial germination in Paecilomyces variotii. The class given is functional. The procedure, abridged: as §2
The test system of another assay is Escherichia coli. The assay can be described thus: Antibacterial activity against Escherichia coli K-12 by serial dilution test. The class given is functional. The procedure, abridged:
as §3

In a further assay the test system is Pseudomonas fluorescens. The assay can be described thus: Antibacterial activity against Pseudomonas fluorescens by serial dilution test. Type of assay: functional. The procedure, abridged: as §3
The test system of another assay is Staphylococcus aureus. The assay can be described thus: Antibacterial activity against Staphylococcus aureus by serial dilution test. Type of assay: functional. The procedure, abridged: as §3
The subject of a further assay is Saccharomyces cerevisiae. Nature of the assay: Antifungal activity against Saccharomyces cerevisiae by serial dilution test. Type of assay: functional. The procedure, abridged: as §1
The test system of another assay is Penicillium chrysogenum. The assay can be described thus: Inhibition of conidial germination in Penicillium notatum. Type of assay: functional. The procedure, abridged:
as §2

The subject of the next assay is Bacillus subtilis. The assay can be described thus: Antibacterial activity against Bacillus subtilis ATCC 6633 by serial dilution test. The class given is functional. The procedure, abridged:
as §3

The subject of the next assay is Phytophthora infestans. The assay can be described thus: Inhibition of conidial germination in Phytophthora infestans. Type of assay: functional. The procedure, abridged: as §2
The next assay relates to Micrococcus luteus. The assay can be described thus: Antibacterial activity against Micrococcus luteus by serial dilution test. Type of assay: functional. The procedure, abridged:
as §3

Another assay relates to HepG2. The assay can be described thus: Cytotoxicity against human HepG2 cells at 50 ug/ml. The class given is functional, cell-based.
The next assay relates to Botrytis cinerea. Nature of the assay: Inhibition of conidial germination in Botrytis cinerea. The class given is functional. The procedure, abridged: as §2

A word on the MIC: it is the lowest concentration that inhibits growth of the organism. Low values mean inhibition by little substance, high ones a need for much substance. As to `C[C@@H]1[C@H](O)[C@@H](C)/C=C/C=C/C=C/C=C/C=C/C=C/C=C/[C@H](O[C@@H]2O[C@H](C)[C@@H](O)[C@H](N)[C@@H]2O)C[C@@H]2O[C@](O)(C[C@@H](O)C[C@@H](O)[C@H](O)CC[C@@H](O)C[C@@H](O)CC(=O)O[C@H]1C)C[C@H](O)[C@H]2C(=O)O` [AMPHOTERICIN B], the MIC in the assay with Candida albicans came to 10 µg/mL (≈ 10.8 µM); in the assay with Rhizomucor miehei (Rhizomucor miehei), 5 µg/mL (≈ 5.41 µM); in the assay with Eremothecium coryli, 15 µg/mL (≈ 16.2 µM).
Turning to `CN[C@@H]1[C@H](O[C@H]2[C@H](O[C@H]3[C@H](O)[C@@H](O)[C@H](N=C(N)N)[C@@H](O)[C@@H]3N=C(N)N)O[C@@H](C)[C@]2(O)C=O)O[C@@H](CO)[C@H](O)[C@H]1O.CN[C@@H]1[C@H](O[C@H]2[C@H](O[C@H]3[C@H](O)[C@@H](O)[C@H](N=C(N)N)[C@@H](O)[C@@H]3N=C(N)N)O[C@@H](C)[C@]2(O)C=O)O[C@@H](CO)[C@H](O)[C@H]1O.O=S(=O)(O)O.O=S(=O)(O)O.O=S(=O)(O)O` [STREPTOMYCIN SULFATE], the MIC in the assay with Proteus vulgaris worked out at 5 µg/mL.
In the case of `COC(=O)C1(O)C(=O)C(C)=COc2oc3cccc(O)c3c(=O)c21` (stereo not drawn) [XANTHEPINONE], the IC100 with Pyricularia grisea came out at 2 µg/mL; in the assay on Paecilomyces variotii, 50 µg/mL; in the assay with Rhizomucor miehei it was 25 µg/mL; in the assay with Penicillium chrysogenum it was 25 µg/mL; in the assay with Phytophthora infestans it was 5 µg/mL; with Botrytis cinerea it was 10 µg/mL. Moreover, the Activity result in the assay on HeLa S3 and with HepG2 was “Not toxic” throughout. Also, the MIC in the assay with Brevibacillus brevis was over 50 µg/mL; in [1] it was over 50 µg/mL; in the assay with Candida albicans, 50 µg/mL (≈ 150 µM); in the assay on Escherichia coli it was over 50 µg/mL; in the assay with Pseudomonas fluorescens, over 50 µg/mL; with Proteus vulgaris it was 50 µg/mL (≈ 150 µM). Further, the MIC against Staphylococcus aureus is 50 µg/mL (≈ 150 µM); against Saccharomyces cerevisiae, 25 µg/mL (≈ 75.2 µM); in the assay with Bacillus subtilis, over 50 µg/mL; in the assay with Micrococcus luteus, over 50 µg/mL; against Eremothecium coryli, 10 µg/mL (≈ 30.1 µM).
